The source made the active and inactive calls. The calls are words filed in the database; no cut-off is given here.
Experiments:
[1] = biological target: DNA topoisomerase 2-alpha (Homo sapiens) (UniProt P11388); assay: Inhibition of human recombinant topoisomerase 2alpha-mediated relaxation of supercoiled pBR322 at 100 uM after 60 mins using ethidium bromide staining by agarose gel electrophoresis
Summary of the method: (§1)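 Supercoiled pBR322 (0.25 µg) with 1 U human recombinant topoisomerase IIα and test compound, 60 min at 37 °C in 20 µl reaction buffer. Stopped with SDS/bromophenol blue/glycerol plus 50 µg/mL proteinase K, 30 min at 37 °C. Separated on 1% agarose at room temperature, ethidium bromide stained (1 µg/mL, TAE), UV-visualized.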

[2] = system: A2B1; assay: Induction apoptosis in mouse A2B1 cells assessed as ROS production at 10 uM/L using DCFH-DA by flow cytometry relative to control; type: functional, cell-based
Summary of the method: (§2)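 Transgenic mouse cells exposed to compound at 10 µmol/L. ROS generation was measured by flow cytometry using the probe DCFH-DA.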

[3] = system: Nucleic Acid; assay: Binding affinity to salmon testes DNA by linear flow dichroism analysis; type: nucleic-acid assay; settings: Salmonidae
Summary of the method: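 Salmon testes DNA (1.9 × 10^-3 M) in ETN buffer (10 mM Tris, 10 mM NaCl, 1 mM EDTA, pH 7). Linear dichroism spectra were recorded at 25 °C over a range of [drug]/[DNA] ratios on a spectropolarimeter converted for LD.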

[4] = system: yB8; assay: Induction apoptosis in mouse yB8 cells assessed as ROS production at 10 uM/L using DCFH-DA by flow cytometry relative to control; type: functional, cell-based; summary of the method: as §2
[5] = system: A2C12; assay: Induction apoptosis in mouse A2C12 cells assessed as relative caspase activity at 10 uM/L after 2 hrs by rhodamine 110 fluorescence assay; type: functional, cell-based
Summary of the method: (§3)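 Cells were pretreated with compound (10 µmol/L) for 2 h. The cell-permeable caspase substrate (Asp)2-rhodamine 110 (10 µmol/L) was then added for 2 h more. Caspase cleavage releases fluorescent rhodamine 110, and the read-out was mean fluorescence.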

[6] = system: HeLa; assay: Cytotoxicity against human HeLa cells after 72 hrs by trypan blue assay; type: functional, cell-based
Summary of the method: (§4)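 A-431, HeLa and HL-60 cells at 4×10^4 per well, incubated 24 h. HeLa and A-431 then received fresh medium. Graded compound concentrations were added for a further 72 h at 37 °C, 5% CO2. Viability was counted by Trypan blue exclusion. IC50 is the concentration giving 50% reduction in cell number versus control: ≥3 independent experiments, triplicate samples, mean ± SD.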

[7] = organism: Mus musculus; assay: Cytotoxicity against mouse betaD5 cells after 24 to 96 hrs by MTS assay; type: functional, cell-based
Summary of the method: (§5)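 Mouse transgenic lines plated at 10^3 cells/well and left 24 h to attach. Drugs diluted in medium were added for 24 or 96 h. CellTiter 96 AQueous One (MTS) reagent was then added for 1 h at 37 °C, with absorbance read at 490 nm. Each condition was run in quintuplicate, and cytotoxicity was expressed as percent of controls.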

[8] = system: B3; assay: Induction apoptosis in mouse B3 cells assessed as ROS production at 10 uM/L using DCFH-DA by flow cytometry relative to control; type: functional, cell-based; summary of the method: as §2
[9] = system: yA7; assay: Cytotoxicity against mouse yA7 cells after 24 to 96 hrs by MTS assay; type: functional, cell-based; summary of the method: as §5
[10] = system: yD1; assay: Induction apoptosis in mouse yD1 cells assessed as relative caspase activity at 10 uM/L after 2 hrs by rhodamine 110 fluorescence assay; type: functional, cell-based; summary of the method: as §3
[11] = system: Craf/Cmyc; assay: Induction apoptosis in mouse Craf/Cmyc cells assessed as ROS production at 10 uM/L using DCFH-DA by flow cytometry relative to control; type: functional, cell-based; summary of the method: as §2
[12] = system: yB8; assay: Induction apoptosis in mouse yB8 cells assessed as relative caspase activity at 10 uM/L after 2 hrs by rhodamine 110 fluorescence assay; type: functional, cell-based; summary of the method: as §3
[13] = system: HUVEC; assay: Antiangiogenic activity in HUVEC cocultured with human PaSMC assessed as inhibition of capillary-like network formation up to 200 nM after 72 hrs; type: functional, cell-based
Summary of the method: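 Primary HUVEC (passage 5, retrovirally labelled with RFP) and pulmonary artery vSMC (passage 5) co-seeded at 5×10^4 PaSMC plus 10×10^3 HUVEC per well in EGM-2, briefly spun at 200 g, attached 3 h. Compounds were then added at final 2–200 nM, two replicates per concentration. Networks formed over 72 h at 37 °C, 5% CO2, followed by automated imaging and image analysis of tube formation.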

[14] = organism: Mus musculus; assay: Induction apoptosis in mouse betaD5 cells assessed as ROS production at 10 uM/L using DCFH-DA by flow cytometry relative to control; type: functional, cell-based; summary of the method: as §2
[15] = system: yA7; assay: Induction apoptosis in mouse yA7 cells assessed as ROS production at 10 uM/L using DCFH-DA by flow cytometry relative to control; type: functional, cell-based; summary of the method: as §2
[16] = system: yA3; assay: Induction apoptosis in mouse yA3 cells assessed as ROS production at 10 uM/L using DCFH-DA by flow cytometry relative to control; type: functional, cell-based; summary of the method: as §2
[17] = organism: Mus musculus; assay: Cytotoxicity against mouse betaD10 cells after 24 to 96 hrs by MTS assay; type: functional, cell-based; summary of the method: as §5
[18] = organism: Bos taurus; assay: Inhibition of calf thymus topoisomerase 1-mediated relaxation of supercoiled pBR322 at 100 uM after 60 mins using ethidium bromide staining by agarose gel electrophoresis
Summary of the method: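 Supercoiled pBR322 (0.25 µg) with 2 U calf thymus topoisomerase I and test compound, 60 min at 37 °C in 20 µl reaction buffer. Stopped with SDS/bromophenol blue/glycerol plus 50 µg/mL proteinase K, 30 min at 37 °C. Run on 1% agarose at room temperature, stained with ethidium bromide 1 µg/mL in TAE, imaged under UV.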

[19] = organism: Mus musculus; assay: Induction apoptosis in mouse betaD10 cells assessed as relative caspase activity at 10 uM/L after 2 hrs by rhodamine 110 fluorescence assay; type: functional, cell-based; summary of the method: as §3
[20] = system: yA7; assay: Induction apoptosis in mouse yA7 cells assessed as relative caspase activity at 10 uM/L after 2 hrs by rhodamine 110 fluorescence assay; type: functional, cell-based; summary of the method: as §3
[21] = system: A2C12; assay: Induction apoptosis in mouse A2C12 cells assessed as ROS production at 10 uM/L using DCFH-DA by flow cytometry relative to control; type: functional, cell-based; summary of the method: as §2
[22] = system: yD12; assay: Induction apoptosis in mouse yD12 cells assessed as relative caspase activity at 10 uM/L after 2 hrs by rhodamine 110 fluorescence assay; type: functional, cell-based; summary of the method: as §3
[23] = system: B3; assay: Induction apoptosis in mouse B3 cells assessed as relative caspase activity at 10 uM/L after 2 hrs by rhodamine 110 fluorescence assay; type: functional, cell-based; summary of the method: as §3
[24] = system: A-431; assay: Cytotoxicity against human A431 cells after 72 hrs by trypan blue assay; type: functional, cell-based; settings: A-431, 72 h; summary of the method: as §4
[25] = organism: Mus musculus; assay: Induction apoptosis in mouse betaD5 cells assessed as relative caspase activity at 10 uM/L after 2 hrs by rhodamine 110 fluorescence assay; type: functional, cell-based; summary of the method: as §3
[26] = system: A2B1; assay: Cytotoxicity against mouse A2B1 cells after 24 to 96 hrs by MTS assay; type: functional, cell-based; summary of the method: as §5
[27] = system: yD12; assay: Cytotoxicity against mouse yD12 cells after 24 to 96 hrs by MTS assay; type: functional, cell-based; summary of the method: as §5
[28] = system: yB8; assay: Cytotoxicity against mouse yB8 cells after 24 to 96 hrs by MTS assay; type: functional, cell-based; summary of the method: as §5
[29] = system: HL-60; assay: Cytotoxicity against human HL60 cells after 72 hrs by trypan blue assay; type: functional, cell-based; settings: HL-60, 72 h; summary of the method: as §4
[30] = biological target: DNA topoisomerase 2-alpha (Homo sapiens) (UniProt P11388); assay: Inhibition of human recombinant topoisomerase 2alpha-mediated relaxation of supercoiled pBR322 after 60 mins using ethidium bromide staining by agarose gel electrophoresis; summary of the method: as §1
[31] = system: yA3; assay: Induction apoptosis in mouse yA3 cells assessed as relative caspase activity at 10 uM/L after 2 hrs by rhodamine 110 fluorescence assay; type: functional, cell-based; summary of the method: as §3
[32] = system: yA3; assay: Cytotoxicity against mouse yA3 cells after 24 to 96 hrs by MTS assay; type: functional, cell-based; summary of the method: as §5
[33] = system: Craf/Cmyc; assay: (§6) Induction apoptosis in mouse Craf/Cmyc cells assessed as relative caspase activity at 10 uM/L after 2 hrs by rhodamine 110 fluorescence assay; type: functional; summary of the method: as §3
[34] = system: yD1; assay: Induction apoptosis in mouse yD1 cells assessed as ROS production at 10 uM/L using DCFH-DA by flow cytometry relative to control; type: functional, cell-based; summary of the method: as §2
[35] = organism: Mus musculus; assay: Induction apoptosis in mouse betaD10 cells assessed as ROS production at 10 uM/L using DCFH-DA by flow cytometry relative to control; type: functional, cell-based; summary of the method: as §2
[36] = system: A2C12; assay: Cytotoxicity against mouse A2C12 cells after 24 to 96 hrs by MTS assay; type: functional, cell-based; summary of the method: as §5
[37] = system: Craf/Cmyc; assay: Cytotoxicity against mouse Craf/Cmyc cells after 24 to 96 hrs by MTS assay; type: functional, cell-based; summary of the method: as §5
[38] = system: A2B1; assay: Induction apoptosis in mouse A2B1 cells assessed as relative caspase activity at 10 uM/L after 2 hrs by rhodamine 110 fluorescence assay; type: functional, cell-based; summary of the method: as §3
[39] = system: B3; assay: Cytotoxicity against mouse B3 cells after 24 to 96 hrs by MTS assay; type: functional, cell-based; summary of the method: as §5
[40] = system: yD12; assay: Induction apoptosis in mouse yD12 cells assessed as ROS production at 10 uM/L using DCFH-DA by flow cytometry relative to control; type: functional, cell-based; summary of the method: as §2
[41] = biological target: DNA topoisomerase 2-alpha (Homo sapiens) (UniProt P11388); assay: Inhibition of human recombinant topoisomerase 2alpha-mediated relaxation of supercoiled pBR322 at up to 100 uM after 60 mins using ethidium bromide staining by agarose gel electrophoresis; summary of the method: as §1
[42] = as §6; type: functional; summary of the method: as §3

DNA topoisomerase 2-alpha (Homo sapiens), sequence (P11388 whole entry): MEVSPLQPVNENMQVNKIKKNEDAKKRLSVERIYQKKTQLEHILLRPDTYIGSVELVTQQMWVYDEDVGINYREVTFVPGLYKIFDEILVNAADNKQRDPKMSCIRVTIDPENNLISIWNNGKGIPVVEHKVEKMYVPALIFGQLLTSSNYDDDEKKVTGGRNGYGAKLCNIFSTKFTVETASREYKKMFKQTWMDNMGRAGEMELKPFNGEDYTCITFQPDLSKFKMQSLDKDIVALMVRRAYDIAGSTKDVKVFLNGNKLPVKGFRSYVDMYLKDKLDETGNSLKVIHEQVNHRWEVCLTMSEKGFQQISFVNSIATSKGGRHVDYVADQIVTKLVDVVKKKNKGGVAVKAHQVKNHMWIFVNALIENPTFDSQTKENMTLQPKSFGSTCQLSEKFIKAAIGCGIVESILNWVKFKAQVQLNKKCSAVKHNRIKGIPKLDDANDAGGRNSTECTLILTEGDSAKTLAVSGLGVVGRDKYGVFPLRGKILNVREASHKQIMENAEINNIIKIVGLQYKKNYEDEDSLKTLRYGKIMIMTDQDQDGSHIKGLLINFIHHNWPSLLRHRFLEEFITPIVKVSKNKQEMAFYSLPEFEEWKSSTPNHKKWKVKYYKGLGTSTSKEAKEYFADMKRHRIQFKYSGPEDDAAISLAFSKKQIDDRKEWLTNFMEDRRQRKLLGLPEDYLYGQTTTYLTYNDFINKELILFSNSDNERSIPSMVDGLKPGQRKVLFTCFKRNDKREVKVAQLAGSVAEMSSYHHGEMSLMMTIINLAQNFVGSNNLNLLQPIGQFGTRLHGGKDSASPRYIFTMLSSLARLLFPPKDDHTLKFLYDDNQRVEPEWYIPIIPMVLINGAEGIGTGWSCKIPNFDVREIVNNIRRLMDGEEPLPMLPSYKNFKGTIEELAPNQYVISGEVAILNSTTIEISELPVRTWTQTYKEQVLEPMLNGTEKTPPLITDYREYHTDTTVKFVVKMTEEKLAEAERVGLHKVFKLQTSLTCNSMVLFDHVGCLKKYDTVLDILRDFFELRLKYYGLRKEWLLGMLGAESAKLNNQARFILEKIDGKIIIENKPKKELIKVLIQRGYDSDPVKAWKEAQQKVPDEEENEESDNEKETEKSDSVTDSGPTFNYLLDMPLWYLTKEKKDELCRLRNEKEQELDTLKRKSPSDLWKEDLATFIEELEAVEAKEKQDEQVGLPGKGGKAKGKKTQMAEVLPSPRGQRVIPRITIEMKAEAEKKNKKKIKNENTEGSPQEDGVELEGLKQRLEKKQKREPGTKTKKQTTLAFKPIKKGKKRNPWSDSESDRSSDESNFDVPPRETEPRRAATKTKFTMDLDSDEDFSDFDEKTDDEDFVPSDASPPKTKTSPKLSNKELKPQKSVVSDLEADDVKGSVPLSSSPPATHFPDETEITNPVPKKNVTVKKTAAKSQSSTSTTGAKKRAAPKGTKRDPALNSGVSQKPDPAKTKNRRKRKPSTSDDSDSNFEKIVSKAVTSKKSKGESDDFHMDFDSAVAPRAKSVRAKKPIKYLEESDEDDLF

Structure (SMILES)	Activity [3]	IC50 [6]	Activity [7]	Activity [8]	Activity [9]	Activity [11]	Activity [14]	Activity [16]	Activity [17]	Activity [18]	Activity [21]	IC50 [24]	Activity [26]	Activity [27]	Activity [28]	IC50 [29]	Activity [32]	Activity [34]	Activity [36]	Activity [37]	other results
CC[C@@]1(OC(=O)NCCN2C(=O)CCSSCCC2=O)C(=O)OCc2c1cc1n(c2=O)Cc2cc3ccccc3nc2-1	inactive	12000 nM	Active	inactive	Active	inactive	inactive	inactive	Active	inactive	inactive	2970 nM	Active	Active	Active	8100 nM	Active	inactive	Active	Active	Activity [1]: Active; Activity [2]: inactive; Activity [4]: inactive; Activity [5]: inactive; Activity [10]: inactive; Activity [12]: inactive; Activity [13]: inactive; Activity [15]: inactive; Activity [19]: inactive; Activity [20]: inactive; Activity [22]: inactive; Activity [23]: inactive; Activity [25]: inactive; Activity [30]: Dose-dependent effect; Activity [31]: inactive; Activity [33]: inactive; Activity [35]: inactive; Activity [38]: inactive; Activity [39]: Active; Activity [40]: inactive
CC[C@@]1(OC(=O)NCCNC(=O)CCCCCCCCC(=O)NCCNC(=O)O[C@]2(CC)C(=O)OCc3c2cc2n(c3=O)Cc3cc4ccccc4nc3-2)C(=O)OCc2c1cc1n(c2=O)Cc2cc3ccccc3nc2-1	inactive	300 nM	Active	Active	Active	Active	Active	Active	Active	inactive	Active	80 nM	Active	Active	Active	420 nM	Active	Active	Active	Active	Activity [41]: inactive; fold change (FC) [42]: 8; Activity [39]: Active
